Activity calls are given as the source filed them. The calls are words filed in the database; no cut-off is given here.
What was measured:
[1] = target: T1, Isocitrate dehydrogenase [NADP] cytoplasmic (Homo sapiens, UniProt O75874); details: dose 3-100 µM
[2] = target: T2, Isocitrate dehydrogenase [NADP] cytoplasmic (Homo sapiens, UniProt O75874, R132H); test: Inhibition of recombinant IDH1 R132H mutant (unknown origin) expressed in Escherichia coli BL21(DE3) pLysS cells using 2OG as substrate assessed as 2OG conversion to 2HG incubated for 60 mins in presence of NADPH by spectrophotometric analysis
[3] = Selectivity index, ratio of IC50 for recombinant wildtype IDH1 expressed in Escherichia coli BL21(DE3) pLysS cells to IC50 for recombinant IDH1 R132H mutant (unknown origin) expressed in Escherichia coli BL21(DE3) pLysS cells
[4] = system: Isocitrate dehydrogenase [NADP] cytoplasmic (Homo sapiens), O75874 [R132H]; details: dose 3-100 µM
[5] = system: Isocitrate dehydrogenase [NADP] cytoplasmic (Homo sapiens), O75874 [R132H]; details: dose 42.0 µM
[6] = system: Isocitrate dehydrogenase [NADP] cytoplasmic (Homo sapiens), O75874 [R132H]; test: Binding affinity to recombinant IDH1 R132H mutant (unknown origin) expressed in Escherichia coli BL21(DE3) pLysS cells incubated in presence of MgCl2 by NMR analysis
[7] = target: T1, Isocitrate dehydrogenase [NADP] cytoplasmic; test: Binding affinity to recombinant wildtype IDH1 (unknown origin) expressed in Escherichia coli BL21(DE3) pLysS cells incubated in presence of MgCl2 by NMR analysis
[8] = system: Isocitrate dehydrogenase [NADP] cytoplasmic (Homo sapiens), O75874 [R132H]; test: Binding affinity to recombinant IDH1 R132H mutant (unknown origin) expressed in Escherichia coli BL21(DE3) pLysS cells incubated in presence of MgCl2 by ITC assay
Procedure, shortened: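 IDH1 R132H homodimer in 50 mM tris–HCl, pH 7.5; 40 μM protein in cell (4% v/v DMSO) titrated at 25 °C with 200 or 400 μM compound (2% or 4% DMSO), 19 injections (0.4 μL, then 2.0 μL × 18, 150 s spacing), 750 rpm; thermodynamic parameters from fitted isotherm.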

[9] = target: T2, Isocitrate dehydrogenase [NADP] cytoplasmic; test: Binding affinity to human recombinant IDH1 R132H mutant expressed in Escherichia coli BL21(DE3) pLysS cells assessed as dissociation constant by non-denaturing mass spectroscopic analysis
[10] = target: T1, Isocitrate dehydrogenase [NADP] cytoplasmic; test: Binding affinity to recombinant IDH1 (unknown origin) expressed in Escherichia coli BL21(DE3) pLysS cells incubated in presence of MgCl2 by ITC assay
Procedure, shortened: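 Homodimeric wt IDH1 in 50 mM tris–HCl, pH 7.5; cell 40 μM protein (4% v/v DMSO), titrant 200 or 400 μM compound (2% or 4% DMSO). 25 °C, stirring 750 rpm, 19 injections (0.4 μL then 18 × 2.0 μL, 150 s apart); thermodynamic parameters fitted from the heats.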

[11] = target: T1, Isocitrate dehydrogenase [NADP] cytoplasmic; test: Binding affinity to human recombinant IDH1 expressed in Escherichia coli BL21(DE3) pLysS cells assessed as dissociation constant by non-denaturing mass spectroscopic analysis

Chain of Isocitrate dehydrogenase [NADP] cytoplasmic (Homo sapiens), O75874 [R132H] (O75874 whole entry R132H): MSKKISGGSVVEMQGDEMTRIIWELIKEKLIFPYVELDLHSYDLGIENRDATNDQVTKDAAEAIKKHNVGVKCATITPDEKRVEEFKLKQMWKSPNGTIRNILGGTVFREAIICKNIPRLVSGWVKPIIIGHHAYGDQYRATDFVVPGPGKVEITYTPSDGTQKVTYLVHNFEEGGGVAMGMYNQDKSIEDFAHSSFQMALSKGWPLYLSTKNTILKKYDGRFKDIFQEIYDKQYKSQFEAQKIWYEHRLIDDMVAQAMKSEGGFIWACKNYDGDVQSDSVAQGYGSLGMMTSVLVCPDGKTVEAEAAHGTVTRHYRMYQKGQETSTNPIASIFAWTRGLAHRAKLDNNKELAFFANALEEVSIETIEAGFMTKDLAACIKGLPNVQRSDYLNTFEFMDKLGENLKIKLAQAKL
T1 sequence (O75874 whole entry): as the sequence (O75874 whole entry R132H) above, with H132R counted along it
T2 sequence (O75874 2-414 R132H limits assumed): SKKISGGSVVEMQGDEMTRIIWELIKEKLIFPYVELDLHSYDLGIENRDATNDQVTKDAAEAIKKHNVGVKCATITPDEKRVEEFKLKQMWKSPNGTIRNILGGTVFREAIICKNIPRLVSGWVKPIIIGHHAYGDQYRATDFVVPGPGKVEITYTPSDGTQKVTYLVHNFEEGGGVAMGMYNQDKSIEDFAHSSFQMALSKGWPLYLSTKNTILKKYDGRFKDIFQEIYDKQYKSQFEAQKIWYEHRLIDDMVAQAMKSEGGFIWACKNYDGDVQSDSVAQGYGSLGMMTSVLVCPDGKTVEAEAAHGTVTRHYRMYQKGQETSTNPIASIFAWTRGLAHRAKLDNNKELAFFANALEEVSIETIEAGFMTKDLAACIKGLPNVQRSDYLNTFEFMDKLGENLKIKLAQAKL

With `Cc1ccccc1C(C(=O)NC1CCCCC1)N(C(=O)Cn1cnc2ccccc21)c1cccc(F)c1` (stereo not drawn) as the compound, how does the ΔTm [1] read?
The ΔTm was 8.1 °C.

And the IC50 [2]?
The IC50 was 0.073 µM.

And the Ratio IC50 [3]?
The Ratio IC50 was greater than 556.

And the ΔTm [4]?
The ΔTm was 6.6 °C.

With `CC(=O)N1CCN(Cc2ccc([C@H](C)Nc3nccc(N4C(=O)OC[C@@H]4C(C)C)n3)cc2)CC1` as the compound, how does the ΔTm [5] read?
Its ΔTm is 11.2 °C.

And the ΔTm [4]?
Its ΔTm is 11.7 °C.

Which Activity [6] does the source give for `COc1c(C)cc(NC(=O)c2nn(Cc3ccc(F)cc3)c3c2CN(C(=O)c2ccc[nH]2)C[C@]3(C)C(N)=O)cc1C` here?
Its Activity is “Active”.

What about the Activity [7] of the same compound?
The Activity was “Active”.

What about the Activity [8] of the same compound?
The Activity was “Active”.

And the Kd [9]?
The Kd was 23 µM.

And the Activity [10]?
The Activity was “Active”.

What about the Kd [11] of the same compound?
The Kd was 24 µM.

For `Cc1ccccc1C(C(=O)NC1CCCCC1)N(C(=O)Cn1ccnc1C)c1cccc(F)c1` (stereo not drawn), which Kd [9] is on record?
The Kd was 98 µM.

From ChEMBL document CHEMBL5352499, “Differentiating Inhibition Selectivity and Binding Affinity of Isocitrate Dehydrogenase 1 Variant Inhibitors” (J Med Chem, 2023)
